Laboratory results published in ChEMBL document CHEMBL1909575, “Novel natural product-based cinnamates and their thio and thiono analogs as potent inhibitors of cell adhesion molecules on human endothelial cells” (Eur J Med Chem, 2011).
Values after ≈ are worked out from the molar mass of the structure shown.

Experiments:
[1] = Cytotoxicity against HUVEC assessed as maximum tolerated dose for >95% cell viability after 24 hrs by MTT assay; type: cell-based; details: human, HUVEC cells; read-out: MTD
Method in brief: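 Primary human umbilical vein endothelial cells (mild trypsinization), grown in M-199 with 15% heat-inactivated FCS, endothelial cell growth factor and heparin, 5% CO2. Cells attached overnight, then exposed to compounds or DMSO (0.25%) for 24 h; MTT (5 mg/mL in PBS) 4 h, formazan dissolved in DMSO, absorbance 570 nm. Also checked by trypan blue exclusion. Value is highest concentration giving >95% viability; ≥3 experiments in triplicate.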

HUVEC [2] = test: Antiinflammatory activity against TNF-alpha-induced ICAM1 protein expression in HUVEC at maximum tolerated dose pretreated for 2 hrs before TNFalpha challenge measured after 16 hrs by whole cell ELISA; type: functional, Homo sapiens
Method in brief: (§1)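 Primary umbilical cord endothelial cells were pre-incubated 2 h with or without compound, then TNF-α (10 ng/mL) for 16 h (ICAM-1, VCAM-1) or 4 h (E-selectin). Whole-cell ELISA: glutaraldehyde fixation, milk block, primary antibody overnight at 4 °C, peroxidase secondary, OPD substrate, A490. IC50 read from %inhibition vs log concentration plots of three independent experiments. Single-level values were taken at the highest concentration giving >95% viability (MTT, 24 h).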

HUVEC [3] = test: Antiinflammatory activity against TNF-alpha-induced ICAM1 protein expression in HUVEC pretreated for 2 hrs before TNFalpha challenge measured after 16 hrs by whole cell ELISA; type: functional, cell-based; details: Homo sapiens; method in brief: as §1
[4] = Antiinflammatory activity against TNF-alpha-induced VCAM-1 protein expression in HUVEC by ELISA

SMILES | MNTC at 24 h [1] [µg/mL] | inhibition (INH) (HUVEC [2]) [%] | IC50 (HUVEC [3]) [µg/mL] | IC50 [4] [mM]
CCCCCCCCSC(=O)/C=C/c1cc(OC)ccc1OC | 50 | 30 | – | –
COc1ccc(OC)c(/C=C/C(=O)SCc2ccccc2)c1 | 60 | 50 | 60 (≈ 191 µM) | –
CCCOC(=O)CCc1cc(OC)c(OC)c(OC)c1 | 120 | 62 | 110 (≈ 390 µM) | –
CCCCCCCCSC(=O)/C=C/c1ccccc1 [OCTYL THIOCINNAMATE] | 60 | 45 | – | –
CCCCOC(=O)/C=C/c1ccccc1 [BUTYL CINNAMATE] | 140 | 55 | 125 (≈ 612 µM) | –
COc1cc(CCC(=O)OC(C)C)cc(OC)c1OC | 65 | 40 | – | –
CC(C)OC(=S)/C=C/c1ccccc1 [ISOPROPYL THIONOCINNAMATE] | 35 | 80 | 20 (≈ 96.9 µM) | –
CCSC(=O)/C=C/c1cc(OC)c(OC)c(OC)c1 | 30 | 65 | 25 (≈ 88.5 µM) | –
CCOC(=O)/C=C/c1cc(OC)c(OC)c(OC)c1 | 50 | 90 | 25 (≈ 93.9 µM) | –
COc1ccc(OC)c(/C=C/C(=O)OC(C)C)c1 | 120 | 35 | – | –
O=C(/C=C/c1ccccc1)SCc1ccccc1 [BENZYL THIOCINNAMATE] | 60 | 40 | – | –
CCCSC(=O)/C=C/c1cc(OC)ccc1OC | 50 | 55 | 45 (≈ 169 µM) | –
CCCCOC(=S)/C=C/c1ccccc1 [BUTYL THIONOCINNAMATE] | 85 | 70 | 55 (≈ 250 µM) | –
COc1cc(/C=C/C(=O)OC(C)C)cc(OC)c1OC | 65 | 80 | 45 (≈ 161 µM) | –
CCCOC(=S)/C=C/c1cc(OC)c(OC)c(OC)c1 | 30 | 80 | 17 (≈ 57.4 µM) | –
COc1ccc(CCC(=O)OC(C)C)cc1OC | 110 | 30 | – | –
CCCOC(=O)/C=C/c1cc(OC)ccc1OC | 120 | 55 | 110 (≈ 439 µM) | –
O=C(/C=C/c1ccccc1)OCc1ccccc1 [BENZYL CINNAMATE] | 70 | 50 | 70 (≈ 294 µM) | –
CCSC(=O)/C=C/c1cc(OC)ccc1OC | 50 | 70 | 35 (≈ 139 µM) | –
CCOC(=O)CCc1cc(OC)c(OC)c(OC)c1 | 110 | 50 | 110 (≈ 410 µM) | –
COc1cc(CCC(=O)SCc2ccccc2)cc(OC)c1OC | 60 | 45 | – | –
O=C(/C=C/c1ccccc1)Sc1ccccc1 [PHENYL THIOCINNAMATE] | 70 | 65 | 55 (≈ 229 µM) | –

SMILES | MNTC at 24 h [1] [µg/mL] | inhibition (INH) (HUVEC [2]) [%] | IC50 (HUVEC [3]) [µg/mL] | IC50 [4] [mM]
COc1cc(/C=C/C(=O)Sc2ccccc2)cc(OC)c1OC | 50 | 85 | 30 (≈ 90.8 µM) | –
Nc1ccc(O)c(C(=O)O)c1 [MESALAMINE] | – | – | – | 16
CCCSC(=O)/C=C/c1cc(OC)c(OC)c(OC)c1 | 70 | 50 | 70 (≈ 236 µM) | –
CCCOC(=S)/C=C/c1cc(OC)ccc1OC | 40 | 70 | 25 (≈ 93.9 µM) | –
CCCCCCCCOC(=O)/C=C/c1ccccc1 [OCTYL CINNAMATE] | 70 | 35 | – | –
CCSC(=O)/C=C/c1ccccc1 [ETHYL THIOCINNAMATE] | 50 | 55 | 47 (≈ 244 µM) | –
COc1ccc(OC)c(/C=C/C(=O)Oc2ccccc2)c1 | 60 | 30 | – | –
CCSC(=O)CCc1cc(OC)c(OC)c(OC)c1 | 60 | 50 | 60 (≈ 211 µM) | –
CC(=O)Oc1ccccc1C(=O)O [ASPIRIN] | – | – | – | 6
COc1cc(/C=C/C(=O)SCc2ccccc2)cc(OC)c1OC | 40 | 75 | 20 (≈ 58.1 µM) | –
CCOC(=S)/C=C/c1ccccc1 [ETHYL THIONOCINNAMATE] | 50 | 90 | 22 (≈ 114 µM) | –
CCCOC(=O)/C=C/c1ccccc1 [PROPYL CINNAMATE] | 140 | 70 | 100 (≈ 526 µM) | –
CCCCCCCCSC(=O)/C=C/c1cc(OC)c(OC)c(OC)c1 | 70 | 46 | – | –
CCOC(=O)/C=C/c1ccccc1 [ETHYL CINNAMATE] | 130 | 85 | 95 (≈ 539 µM) | –
COc1cccc(/C=C/C(=O)OC(C)C)c1O | 120 | 30 | – | –
CCCOC(=O)CCc1ccc(OC)c(OC)c1 | 100 | 55 | 90 (≈ 357 µM) | –
CCCCCCCCSC(=O)CCc1cc(OC)c(OC)c(OC)c1 | 80 | 40 | – | –
CCCOC(=S)/C=C/c1ccccc1 [PROPYL THIONOCINNAMATE] | 80 | 75 | 50 (≈ 242 µM) | –
CCCOC(=O)/C=C/c1cc(OC)c(OC)c(OC)c1 | 120 | 62 | 100 (≈ 357 µM) | –
COc1cc(/C=C/C(=O)Oc2ccccc2)cc(OC)c1OC | 45 | 40 | – | –
CCOC(=S)/C=C/c1cc(OC)ccc1OC | 25 | 80 | 15 (≈ 59.4 µM) | –
